30 compounds from ChEMBL document CHEMBL1126924, “R2 C-terminal peptide inhibition of mammalian and yeast ribonucleotide reductase” (J Med Chem, 1993) can be followed below.

Square brackets hold non-standard residues; d marks the D form. Peptide text beside a SMILES is read from it. aThr = C[C@H](O)[C@H](N)C(=O)O Some results are limits rather than exact numbers.

Usually IC50 stands for the concentration that gives 50% inhibition. High values mean weaker potency, low ones greater potency.

The first assay addresses Ribonucleoside-diphosphate reductase RR1 (Homo sapiens) (UniProt P23921+Q7LG56+P31350). Nature of the assay: Relative inhibitory potency against mammalian ribonucleotide reductase. The class given is protein-complex assay.
In turn, `CC(=O)N[C@@H](CC(N)=O)C(=O)N[C@@H](CO)C(=O)N[C@@H](Cc1ccccc1)C(=O)N[C@H](C(=O)N[C@@H](CC(C)C)C(=O)N[C@@H](CC(=O)O)C(=O)N[C@@H](C)C(=O)N[C@@H](CC(=O)O)C(=O)N[C@@H](Cc1ccccc1)C(=O)O)[C@H](C)O` registered an RI of 100%.
On the same count and under the same terms, the value for `CC(=O)N[C@@H](Cc1ccc(N=[N+]=[N-])cc1)C(=O)N[C@H](C(=O)N[C@@H](CC(C)C)C(=O)N[C@@H](CC(=O)O)C(=O)N[C@@H](C)C(=O)N[C@@H](CC(=O)O)C(=O)N[C@@H](Cc1ccccc1)C(=O)O)[C@H](C)O` was 10%; that for `CC(=O)N[C@H](C(=O)N[C@@H](CC(C)C)C(=O)N[C@@H](CC(=O)O)C(=O)N[C@@H](C)C(=O)N[C@@H](CC(=O)O)C(=O)N[C@@H](Cc1ccccc1)C(=O)O)[C@H](C)O` was below 3%; that for `CC(=O)N[C@@H](Cc1ccccc1)C(=O)N[C@H](C(=O)N[C@@H](CC(C)C)C(=O)N[C@@H](CC(=O)O)C(=O)NCC(=O)N[C@@H](CC(=O)O)C(=O)N[C@@H](Cc1ccccc1)C(=O)O)[C@H](C)O` was 9%.
In the case of `CC(=O)N[C@@H](Cc1ccccc1)C(=O)N[C@H](C(=O)N[C@@H](CC(C)C)C(=O)N[C@@H](CC(=O)O)C(=O)N[C@@H](C)C(=O)N[C@@H](CC(N)=O)C(=O)N[C@@H](Cc1ccccc1)C(=O)O)[C@H](C)O`, the RI came to 23%.
The same measure, in the same setting: the value for `CC(=O)N[C@@H](Cc1ccccc1)C(=O)N[C@H](C(=O)N[C@@H](CC(C)C)C(=O)N[C@@H](CC(=O)O)C(=O)N[C@@H](Cc1ccccc1)C(=O)O)[C@H](C)O` was 2.5%.
In the case of `CC(=O)N[C@@H](Cc1ccccc1)C(=O)N[C@H](C(=O)N[C@@H](CC(C)C)C(=O)N[C@@H](CC(=O)O)C(=O)N[C@@H](C)C(=O)N[C@@H](C)C(=O)N[C@@H](Cc1ccccc1)C(=O)O)[C@H](C)O`, the RI worked out at 28%.
Same read-out and setting: the value for `CC(=O)N[C@@H](Cc1ccccc1)C(=O)N[C@H](C(=O)N[C@@H](CC(C)C)C(=O)N[C@@H](CC(=O)O)C(=O)N[C@@H](CC(=O)O)C(=O)N[C@@H](Cc1ccccc1)C(=O)O)[C@H](C)O` was 3%; that for Ac-LDADF-OH was below 3%.
Still for that read-out and setting: the value for `CC(=O)N[C@@H](Cc1ccccc1)C(=O)N[C@H](C(=O)N[C@@H](CC(C)C)C(=O)N[C@@H](CC(=O)O)C(=O)N[C@@H](C)C(=O)N[C@@H](CC(C)C)C(=O)N[C@@H](Cc1ccccc1)C(=O)O)[C@H](C)O` was 34%; that for `CC(=O)N[C@@H](Cc1ccccc1)C(=O)N[C@H](C(=O)N[C@@H](CC(C)C)C(=O)N[C@@H](CC(=O)O)C(=O)N[C@@H](C)C(=O)N[C@@H](CC(=O)O)C(=O)N[C@@H](Cc1ccccc1)C(=O)N[C@@H](C)C(=O)N[C@@H](C)C(=O)O)[C@H](C)O` (Ac-F[aThr]LDADFAA-OH) was 2.1%; that for `CC(C)C[C@H](NC(=O)[C@@H](NC(=O)[C@@H](N)Cc1ccccc1)[C@H](C)O)C(=O)N[C@@H](CC(=O)O)C(=O)N[C@@H](C)C(=O)N[C@@H](CC(=O)O)C(=O)N[C@@H](Cc1ccccc1)C(=O)O` (H-F[aThr]LDADF-OH) was below 3%.
The compound `CC(=O)N[C@@H](Cc1ccccc1)C(=O)N[C@H](C(=O)N[C@@H](CC(C)C)C(=O)N[C@@H](CC(=O)O)C(=O)N[C@@H](C)C(=O)N[C@@H](CCC(=O)O)C(=O)N[C@@H](Cc1ccccc1)C(=O)O)[C@H](C)O` returned an RI of 1.7%.
`CC(=O)N[C@@H](Cc1ccc(N)cc1)C(=O)N[C@H](C(=O)N[C@@H](CC(C)C)C(=O)N[C@@H](CC(=O)O)C(=O)N[C@@H](C)C(=O)N[C@@H](CC(=O)O)C(=O)N[C@@H](Cc1ccccc1)C(=O)O)[C@H](C)O` gave an RI of 10%.
Same read-out and setting: then `CC(=O)N[C@@H](Cc1ccccc1)C(=O)N[C@H](C(=O)N[C@@H](Cc1ccccc1)C(=O)N[C@@H](CC(=O)O)C(=O)N[C@@H](C)C(=O)N[C@@H](CC(=O)O)C(=O)N[C@@H](Cc1ccccc1)C(=O)O)[C@H](C)O`, with 18%.
Regarding `CC(=O)N[C@@H](CC(C)C)C(=O)N[C@H](C(=O)N[C@@H](CC(C)C)C(=O)N[C@@H](CC(=O)O)C(=O)N[C@@H](C)C(=O)N[C@@H](CC(=O)O)C(=O)N[C@@H](Cc1ccccc1)C(=O)O)[C@H](C)O` (Ac-L[aThr]LDADF-OH), the RI is below 3%.
Consider `CC(=O)N[C@@H](Cc1ccccc1)C(=O)N[C@H](C(=O)N[C@@H](CC(C)C)C(=O)N[C@@H](CC(=O)O)C(=O)N[C@@H](C)C(=O)N[C@@H](CC(=O)O)C(=O)N[C@@H](CC(C)C)C(=O)O)[C@H](C)O` (Ac-F[aThr]LDADL-OH), for which the RI is below 3%.
The same measure, in the same setting: then `CC(=O)N[C@@H](Cc1ccccc1)C(=O)N[C@H](C(=O)N[C@@H](CC(C)C)C(=O)N[C@@H](CC(N)=O)C(=O)N[C@@H](C)C(=O)N[C@@H](CC(=O)O)C(=O)N[C@@H](Cc1ccccc1)C(=O)O)[C@H](C)O`, with 40%; and `CC(=O)N[C@@H](Cc1ccccc1)C(=O)N[C@H](C(=O)N[C@@H](CC(C)C)C(=O)N[C@@H](CC(=O)O)C(=O)N[C@@H](CC(C)C)C(=O)N[C@@H](CC(=O)O)C(=O)N[C@@H](Cc1ccccc1)C(=O)O)[C@H](C)O`, with 35%.
On the same count and under the same terms, then `CC(=O)N[C@@H](Cc1ccccc1)C(=O)N[C@H](C(=O)N[C@@H](CC(C)C)C(=O)N[C@@H](CC(=O)O)C(=O)N[C@@H](C)C(=O)N[C@@H](CC(=O)O)C(=O)N[C@@H](Cc1ccccc1)C(=O)O)[C@H](C)O` (Ac-F[aThr]LDADF-OH), with 100%.
`CC(=O)N[C@@H](CO)C(=O)N[C@@H](Cc1ccccc1)C(=O)N[C@H](C(=O)N[C@@H](CC(C)C)C(=O)N[C@@H](CC(=O)O)C(=O)N[C@@H](C)C(=O)N[C@@H](CC(=O)O)C(=O)N[C@@H](Cc1ccccc1)C(=O)O)[C@H](C)O`: the RI was found to be 100%.
The same measure, in the same setting: the value for `CC(C)C[C@H](NC(=O)[C@@H](NC(=O)[C@H](Cc1ccccc1)NC(=O)[C@@H](N)CO)[C@H](C)O)C(=O)N[C@@H](CC(=O)O)C(=O)N[C@@H](C)C(=O)N[C@@H](CC(=O)O)C(=O)N[C@@H](Cc1ccccc1)C(=O)O` was 25%; that for `CC(=O)N[C@@H](Cc1ccccc1)C(=O)N[C@H](C(=O)N[C@@H](CC(C)C)C(=O)N[C@@H](C)C(=O)N[C@@H](C)C(=O)N[C@@H](CC(=O)O)C(=O)N[C@@H](Cc1ccccc1)C(=O)O)[C@H](C)O` was 2.9%; that for `CC(=O)N[C@@H](Cc1ccccc1)C(=O)N[C@H](C(=O)N[C@@H](C)C(=O)N[C@@H](CC(=O)O)C(=O)N[C@@H](C)C(=O)N[C@@H](CC(=O)O)C(=O)N[C@@H](Cc1ccccc1)C(=O)O)[C@H](C)O` was 4.9%.
For the compound Ac-FLDADF-OH, the RI was found to be 2.5%.
Same read-out and setting: then `CC(=O)N[C@@H](Cc1ccccc1)C(=O)N[C@H](C(=O)N[C@H](C(=O)N[C@@H](CC(=O)O)C(=O)N[C@@H](C)C(=O)N[C@@H](CC(=O)O)C(=O)N[C@@H](Cc1ccccc1)C(=O)O)C(C)C)[C@H](C)O`, with 35%.

Another assay addresses T1, Ribonucleoside-diphosphate reductase RR1 (Homo sapiens, UniProt P23921+P31350+Q7LG56).
T1 sequence (P23921 whole entry): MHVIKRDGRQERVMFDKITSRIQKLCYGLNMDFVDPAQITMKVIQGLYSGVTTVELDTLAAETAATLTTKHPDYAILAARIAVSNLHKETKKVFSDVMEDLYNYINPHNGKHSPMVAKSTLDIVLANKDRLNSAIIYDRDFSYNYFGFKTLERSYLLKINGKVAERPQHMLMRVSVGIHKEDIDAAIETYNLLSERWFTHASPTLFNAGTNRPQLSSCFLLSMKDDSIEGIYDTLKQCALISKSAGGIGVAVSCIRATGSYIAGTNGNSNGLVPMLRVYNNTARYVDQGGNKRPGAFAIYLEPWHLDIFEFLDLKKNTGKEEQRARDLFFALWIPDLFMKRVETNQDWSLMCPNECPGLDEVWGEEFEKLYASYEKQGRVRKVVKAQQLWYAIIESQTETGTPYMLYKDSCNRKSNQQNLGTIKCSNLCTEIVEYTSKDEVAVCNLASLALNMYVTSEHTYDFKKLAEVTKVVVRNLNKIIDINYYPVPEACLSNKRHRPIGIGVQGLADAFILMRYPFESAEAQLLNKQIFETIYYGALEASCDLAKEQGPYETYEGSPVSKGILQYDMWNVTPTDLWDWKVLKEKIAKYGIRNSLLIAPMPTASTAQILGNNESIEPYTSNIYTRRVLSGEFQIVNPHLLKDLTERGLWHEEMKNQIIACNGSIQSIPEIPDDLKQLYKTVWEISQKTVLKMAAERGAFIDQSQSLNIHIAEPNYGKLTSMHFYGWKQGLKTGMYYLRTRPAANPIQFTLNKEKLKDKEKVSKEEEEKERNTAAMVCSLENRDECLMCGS
T1 sequence (Q7LG56 whole entry): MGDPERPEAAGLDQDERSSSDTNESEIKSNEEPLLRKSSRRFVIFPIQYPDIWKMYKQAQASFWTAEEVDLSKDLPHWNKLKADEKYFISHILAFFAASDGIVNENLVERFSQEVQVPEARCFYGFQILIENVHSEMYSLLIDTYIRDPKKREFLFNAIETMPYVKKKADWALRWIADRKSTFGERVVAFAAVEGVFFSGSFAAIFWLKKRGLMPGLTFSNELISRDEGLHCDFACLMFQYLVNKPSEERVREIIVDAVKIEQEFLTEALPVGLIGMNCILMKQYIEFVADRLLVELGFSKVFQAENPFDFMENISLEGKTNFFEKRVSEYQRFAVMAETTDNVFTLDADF
T1 sequence (P31350 whole entry): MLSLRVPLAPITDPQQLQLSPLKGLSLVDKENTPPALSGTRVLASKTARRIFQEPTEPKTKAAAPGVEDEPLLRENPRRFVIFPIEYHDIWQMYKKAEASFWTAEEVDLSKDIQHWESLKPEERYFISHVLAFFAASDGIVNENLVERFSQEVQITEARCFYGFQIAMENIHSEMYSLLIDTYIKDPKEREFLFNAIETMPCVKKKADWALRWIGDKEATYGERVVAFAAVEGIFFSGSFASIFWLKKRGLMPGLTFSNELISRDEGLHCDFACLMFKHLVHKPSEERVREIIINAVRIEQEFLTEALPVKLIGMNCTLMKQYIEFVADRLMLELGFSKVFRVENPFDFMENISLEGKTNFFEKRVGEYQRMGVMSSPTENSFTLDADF
Nature of the assay: Inhibition of mammalian ribonucleotide reductase. Type of assay: protein-complex assay. An outline of the steps:
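Calf thymus R1 (1 μg) with cloned mouse R2 (2 μg) expressed in E. coli from pET-M2. CDP reduction was run at 35 °C with DTT as reductant. [³H]dCDP was separated on aminophenylboronate and counted by scintillation.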
Ac-LTLDADF-OH displayed a half-maximal inhibitory concentration (IC50) above 400 µM.
Still for that read-out and setting: the value for H-FTLDADF-OH was above 400 µM; that for Ac-FTLDADL-OH was above 400 µM.
As to Ac-LDADF-OH, the IC50 was above 400 µM.
Still for that read-out and setting: the value for `CC(=O)N[C@H](C(=O)N[C@@H](CC(C)C)C(=O)N[C@@H](CC(=O)O)C(=O)N[C@@H](C)C(=O)N[C@@H](CC(=O)O)C(=O)N[C@@H](Cc1ccccc1)C(=O)O)[C@@H](C)O` was above 400 µM.
